PolyA inh: inhibitors of polyadenylation in S. cerevisiae | S. cerevisiae SKY197-pL101 polyadenylation reporter, beta-gal luminescence; efflux-impaired pdr1/pdr3 knockout yeast; score 100 = 6 SD above DMSO | AID 1875 | activity score, % at 12 µM | 300,000 compounds, 0.02% hits;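 active means lowest replicate activity score at least 50, where 100 means six control SD above control mean; inconclusive means lowest score under 50 but half or more replicates reach 50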;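 further: yeast exposed to compound for 9 h at 30 °C; higher score means more reporter readthrough which indicates perturbed polyadenylation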
CHT inh: human CHT choline transport inhibition | Q9GZV3 | B-score at 10 µM | 310,000 compounds, 0.86% hits | CHT-expressing cells, membrane potential dye, choline response; active compounds read low | AID 488975;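 active means B-score over 3 SD under the library average, and starting fluorescence ratio not unusually high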;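 further: choline stimulus applied at its EC90 after an EC20 pre-addition; B-score computed on integrated fluorescence ratio after choline addition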
Target sequence (Q9GZV3 whole entry, looked up): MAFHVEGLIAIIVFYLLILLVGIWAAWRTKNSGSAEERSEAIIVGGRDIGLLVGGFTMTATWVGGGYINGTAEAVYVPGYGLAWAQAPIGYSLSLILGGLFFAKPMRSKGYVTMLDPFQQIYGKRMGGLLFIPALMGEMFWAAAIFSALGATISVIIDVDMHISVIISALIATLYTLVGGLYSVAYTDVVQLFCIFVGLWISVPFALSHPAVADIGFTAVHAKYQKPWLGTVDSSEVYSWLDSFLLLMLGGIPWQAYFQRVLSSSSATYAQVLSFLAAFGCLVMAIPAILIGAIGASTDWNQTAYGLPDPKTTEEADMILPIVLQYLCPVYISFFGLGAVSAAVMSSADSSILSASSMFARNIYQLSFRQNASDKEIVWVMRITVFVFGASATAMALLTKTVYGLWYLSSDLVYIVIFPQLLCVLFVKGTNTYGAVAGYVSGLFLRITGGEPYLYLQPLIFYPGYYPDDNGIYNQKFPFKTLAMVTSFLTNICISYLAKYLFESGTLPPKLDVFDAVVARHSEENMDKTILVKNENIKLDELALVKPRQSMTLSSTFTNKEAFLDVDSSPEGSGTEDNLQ
T cruzi repl: blocks replication of Trypanosoma cruzi. T. cruzi beta-gal in NIH3T3, luminescence, 90 h. inhibition, % (test concentration not listed). 300,000 compounds, 1.4% hits;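 active means mean inhibition across valid replicates above about 55%, limit read from the data; inconclusive means mean below that limit but half or more replicates reach it; inactive means mean below it, under half of replicates reach it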;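 further: signal also drops with host cell toxicity which is not excluded here; 0% = plate median of DMSO wells and 100% = zero luminescence signal; higher percent means less beta-gal luminescence so fewer parasites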
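Assay system: NIH/3T3 fibroblasts plus reporter T. cruzi. Amount: NIH/3T3 cells, 5,000 per well. Buffer or medium: DMEM, 2% fetal bovine serum. Doses: compound pinned at 50 nL/well, DMSO. Schedule: ≥90 h infection period, 3 h prior cell attachment. Signal: luminescent β-galactosidase signal after 60 min lysis. Read-out: parasite load inhibition, %.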
CHT PAM: allosterically activates the human high affinity choline transporter; AID 488977; Q9GZV3; 310,000 compounds, 0.49% hits; CHT-expressing cells, membrane potential dye, choline EC20; active compounds read high; LV-AA mutant CHT in HEK293 cells; B-score at 10 µM;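 active means initial fluorescence not abnormally high and integrated response B-score, plate-corrected, over 3 SD above library mean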
CHT activ conf: human CHT activation, confirmatory screen; 2,500 compounds, 91% hits; shares compounds with CHT PAM; activation, % at 10 µM; CHT-expressing cells, membrane potential dye fluorescence (FDSS); % of choline EC20–EC90 response window; HEK293 expressing CHT LV-AA mutant; choline added at its EC20;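 active means primary screen active, with duplicate mean activation above negative control mean plus 3 SD, cut at about 11% in these data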
HEK293 MP dye: counter-screen for CHT activators: effect in parental HEK293 cells; shares compounds with CHT PAM; membrane potential dye fluorescence (FDSS); measured after EC20 choline addition; ratio readout change at 10 µM, hits read low; 2,500 compounds, 62% hits;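 active means duplicate-averaged ratio beyond 3 SD from buffer wells, up or down, though filed actives are nearly all decreases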
The depositor's hits bear a star; i = inactive; ? = inconclusive; / = no result given. An excerpt weighted towards active compounds, which were near 2.6% of everything screened.

SMILES	PolyA inh	CHT inh	T cruzi repl	CHT PAM	CHT activ conf	HEK293 MP dye
Cc1ccc(NC(=O)CCN2CCN(C/C=C/c3ccccc3)CC2)cc1C	2	i	43	i	/	/
O=C(c1cc(COc2ccc(F)c(F)c2)on1)N1CCN(C/C=C/c2ccccc2)CC1	-39	/	49	/	/	/
COc1ccc(N)c2c1C(=O)c1ccccc1C2=O	-46	i	-3	7.4*	48*	-54*
N#Cc1c(/N=C/c2ccco2)sc2c1CCC2	4	i	-3	i	/	/
Cc1cc([N+](=O)[O-])cc2c1-c1ncccc1C2=Nc1ccccc1	-29	i	-3	i	/	/
CCC(Oc1ccccc1)C(=O)Nc1nnc(C)s1 (stereo not given)	6	i	-4	i	/	/
Cc1ccnc(NC(=O)CCC2CCCCC2)c1	-2	i	-12	i	27*	i
Cc1cccn2c(=O)c3cc(C(=O)NC4CCCC4)c(=N)n(CCc4ccccc4)c3nc12	-6	i	35	i	10	-29*
Cc1ccc(NC(=O)CCN2CCN(C/C=C/c3ccccc3)CC2)cc1	/	i	/	i	/	/
O=C(NCC(=O)N1CCCC1)c1ccc(Cl)cc1	0	i	-12	i	/	/
COc1ccc(-c2c(C(C)=O)c(C)nc3sc4c(=N)n(N)cnc4c23)cc1	10	i	20	6.7*	41*	-38*
CC(C)c1nc(SCC(=O)Nc2nccs2)c2ccccc2n1	-14	i	-3	i	/	/
O=C(c1ccc(F)cc1)N1CCC(C(=O)N2CCN(S(=O)(=O)c3cccc(Cl)c3)CC2)CC1	21	i	32	i	/	/
Cc1c(CCOC(=O)CC23CC4CC(CC(C4)C2)C3)sc[n+]1CC(=O)c1ccccc1	-18	i	35	i	45*	i
COC(=O)c1nnn(-c2nc(N3CCOCC3)nc(N3CCOCC3)n2)c1C	-2	i	-9	7.8*	33*	-40*
COc1ccc(C(=O)NC2CC2)cc1OC1CCN(Cc2ccc(NC(C)=O)cc2)CC1	11	/	-4	/	/	/
COc1ccccc1N1CCN(C2=Nc3cccc4cccc2c34)CC1	21	i	52	i	39*	-58*
Cc1cc(C)cc(NC(=O)[C@@H](NC(=O)c2ccco2)C(C)C)c1	8	i	2	i	/	/
COc1ccc(-c2[nH]ncc2CNCc2cc(C)n(C)n2)c(F)c1	-6	i	-5	7.8*	45*	-60*
CCC(=O)N1CCN(c2ccccc2NC(=O)c2ccc([N+](=O)[O-])o2)CC1	-34	i	23	8.9*	12*	i
CCCC(C(=O)NC1CCCCC1)N(Cc1ccco1)C(=O)CNS(=O)(=O)c1ccccc1 (stereo not given)	8	i	15	8.4*	33*	i
O=S(=O)(c1ccc(C2=CSC3=NCCN23)cc1)N1CCOCC1	3	i	5	6.3*	36*	-40*
N#C/C(=C/c1ccc(N2CCCC2)c([N+](=O)[O-])c1)c1nc2ccccc2[nH]1	-16	i	11	i	/	/
COc1ccc(C(CCNCc2ccc(N(C)C)cc2)c2ccccc2)cc1 (stereo not given)	1	i	29	7*	9	i
CN(CC(=O)Nc1ccccc1Br)C(=O)c1ccccc1-c1nc2ccccc2s1	-11	i	3	i	/	/
CCCCCCCCCC[N+](C)(C)CC/C=C1/c2ccccc2Sc2ccc(Cl)cc21	10	i	47	8.2*	-1	-47*
Cc1nc2c(C)cccc2c2c1CCN2c1ccccc1F	8	i	11	i	47*	-54*
COc1ccc(C(C)=O)cc1Cn1cnc2c(cnn2C)c1=O	-10	i	4	i	/	/
c1ccc(-c2ncc3c(ccc4ccccc43)n2)cc1	-13	i	-16	i	/	/
COc1cc(/C=C/C(=O)NC(C)CCc2ccccc2)cc(OC)c1OC (stereo not given)	-12	i	0	i	0	i

Source: PubChem BioAssay (several laboratories)
